Experimental findings from ChEMBL document CHEMBL1124173, “Enantiomers of 7-(2,3-epoxypropoxy)actinomycin D as dual-action DNA-acting antitumor agents” (J Med Chem, 1988) are described below.

Broadly, the ILS is the gain in survival time of treated over control animals, in per cent. A high value points to a large benefit in survival.

Numbered stars: 1 amine (or outer) side, 2 acyl side, 3 side chain; on linkers, the order of the positions; unused ones are H or OH. Bridge positions count the residues as written; N and C are the ends. Square brackets hold non-standard residues; d marks the D form. Peptide text beside a SMILES is read from it. I, II: the chains in the order shown. Actinocin(1to9) = Cc1c2oc3c(C)ccc(C(=O)[*:2])c3nc-2c(C(=O)[*:1])c(N)c1=O; NMeV = CN[C@H](C(=O)O)C(C)C; Sar = CNCC(=O)O

The subject of series [1] is Mus musculus. The series is described as follows: Antitumor activity measured as % increase in life span, for ip administration of compound and ip inoculation of B16 melanoma. The series is classed as functional. A digest of the protocol:
(§1)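 B16 brei (tumor weight/Hank's balanced salt solution 1:5, 0.2 mL) implanted sc or ip into groups of nine BDF1 mice on day 0. Drug given iv on day 1 (sc tumor) or ip on days 1, 5 and 9 (ip tumor), in 0.1 mL 5% v/v Me2SO-saline. Read-out is median survival time and %ILS versus untreated controls, excluding sixty-day survivors.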

Series [2] has as its system L1210. Put plainly: 50% Inhibition of growth of L1210 cells in culture. It is filed as functional, Mus musculus. The settings on record: read-out: ID50 (the source's name). The method in brief:
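L1210 leukemia cells growing actively in culture; ID50 is drug concentration (nM) giving 50% inhibition of growth relative to untreated L1210 cells.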

For series [3], the species on record is Mus musculus. Put plainly: Antitumor activity measured as optimal dose, against C26 colon carcinoma. It is filed as functional. The method in brief:
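Primary colon C26 carcinoma cells (trypan blue excluding, 2.5 × 10^5 cells/mouse) implanted in CDF1 mice on day 0. Drug given ip on days 1, 5 and 9 in 0.1 mL 5% v/v Me2SO-saline. Optimal dose in […]; %ILS and 60-day survivors scored.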

Series [4] is filed under the species Mus musculus. The series is described as follows: Antitumor activity measured as median survival time, against C26 colon carcinoma. The series is classed as functional. A digest of the protocol:
(§2)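 C26 primary colon carcinoma cells (trypan blue excluding, 2.5 × 10^5 cells/mouse) implanted in CDF1 mice on day 0. Drug given ip on days 1, 5 and 9 in 0.1 mL 5% v/v Me2SO-saline at optimal dose. Read-out is median survival time; %ILS is drug-treated over control, excluding survivors. Sixty-day survivors are counted.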

The test system of series [5] is Mus musculus. Put plainly: Antitumor activity measured as median survival time, for iv administration and sc inoculation of B16 melanoma.
The test system of series [6] is Mus musculus. Put plainly: Antitumor activity measured as % increase in life span, for iv administration of compound and sc inoculation of B16 melanoma.
In series [7] the test system is P388/ADR. Put plainly: Antitumor activity measured as Median survival time in days against P388/ADR, in ip implanted CDF1 mice, treated ip, qd 1-9. It is filed as functional, Mus musculus. A digest of the protocol: (§3)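 P388/ADR leukemia, a P388/S subline made resistant to intercalators, implanted ip in CDF1 mice. Drug given ip daily on days 1-9 at optimal dose. Read-out is median survival time of tumor-bearing mice and %ILS of treated dying animals versus controls. Survivors beyond 60 days are counted; 10 mice per group.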

The test system of series [8] is L1210. Put plainly: Optimal dose per injection, administered ip on days 1, 5, and 9, ip inoculation with 10E5 L1210 cells per CDF1 mouse on day 0. The series is classed as functional. The method in brief:
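CDF1 mice inoculated ip with 10^5 L1210 cells on day 0; drugs given ip on days 1, 5 and 9. Optimal dose in mg/kg per injection. %ILS is increase in median life span of treated dying mice over untreated tumor-bearing mice; survivors counted beyond 60 days, 9 per group.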

The subject of the next series is B16. The series is described as follows: In vitro 50% Growth inhibition of sensitive B16 cells. The series is classed as functional, Mus musculus. The settings on record: read-out: ID50 (the source's name). A digest of the protocol: (§4)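 Actively growing tumor cells in vitro (actinomycin-resistant P388/ADR leukemia; sensitive B16 melanoma); ID50 is concentration (nM) needed for 50% growth inhibition.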

Series [9] relates to P388/ADR. Put plainly: Antitumor activity against P388/ADR, in ip implanted CDF1 mice, treated ip, qd 1-9 measured as optimal dose. It is filed as functional, Mus musculus. The method in brief: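 P388/ADR leukemia implanted ip in CDF1 mice; drugs given ip once daily on days 1-9. Optimal dose recorded alongside median survival time and % increase in median life span of treated dying mice versus controls; survivors counted as >60-day survivors per group of 10.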

For series [10], the system named is P388/ADR. The series is described as follows: Antitumor activity measured as %ILS against P388/ADR, in ip implanted CDF1 mice, treated ip, qd 1-9. It is filed as functional, Mus musculus. A digest of the protocol:
as §3

The subject of series [11] is Mus musculus. Put plainly: Antitumor activity measured as median survival time, for ip administration and ip inoculation of B16 melanoma. It is filed as functional. The method in brief: as §1
Series [12] concerns P388/ADR. The series is described as follows: In vitro 50% Growth inhibition of actinomycin resistant P388/ADR cells. The series is classed as functional, Mus musculus. The settings on record: read-out: ID50 (the source's name). A digest of the protocol:
as §4

Series [13] is filed under the species Mus musculus. The series is described as follows: percent increase in median life time (%ILS) measured in mice bearing leukemia L!210. The series is classed as functional. The method in brief:
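CDF1 mice inoculated ip with 10^5 L1210 cells on day 0. Drug given ip on days 1, 5 and 9 at the optimal dose in mg/kg per injection. %ILS is the increase in median life span of treated dying animals versus untreated tumor-bearing mice. Over-60-day survivors are counted; 9 mice per group.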

Series [14] is filed under the species Mus musculus. The series is described as follows: Antitumor activity measured as optimal dose, for B16 melanoma.
Series [15] is filed under the species Mus musculus. Put plainly: Antitumor activity measured as % increase in life span, against C26 colon carcinoma. It is filed as functional. A digest of the protocol:
as §2

In series [16] the test system is Mus musculus. Put plainly: Antitumor activity measured as % increase in life span, for iv administration of compound and sc inoculation of B16 melanoma. The source holds these as a separate data set.
In series [17] the test system is Mus musculus. The series is described as follows: Antitumor activity measured as median survival time, for iv administration and sc inoculation of B16 melanoma. This is another data set of the same source.
A short description of series [18]: Molar ratio of DNA to total amount of compound that is bound both intercalatively and covalently to calf thymus DNA helix. It is filed as functional. The method in brief: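 [3H]Drug and purified calf thymus DNA dialyzed at 37 °C in Tris HCl pH 7.4 (20 mM per footnote; 25 mM in methods). Equilibrated complex precipitated twice with ethanol to remove unbound drug. Molar DNA/drug ratio based on total bound drug, intercalative plus covalent.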

Series [19] in a line: Ratio of DNA to compound bound entirely by covalent bonding to DNA base. The series is classed as functional. The method in brief: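 [3H]Drug and purified calf thymus DNA dialyzed at 37 °C in Tris HCl buffer; complex twice ethanol-precipitated to remove unbound drug. Molar DNA/drug ratio calculated from drug bound only covalently to DNA bases.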
Series [20] relates to L1210. The series is described as follows: Inhibition of synthesis of [5-3H]-uridine into RNA in L1210 cells. It is filed as functional, cell-based, Mus musculus. The conditions noted are these: Mus musculus, L1210. The method in brief:
(§5)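 Actively growing L1210 cells in vitro. Incorporation of [5-3H]uridine into RNA, or [methyl-14C]thymidine into DNA, compared with untreated cells. IC50 is micromolar drug concentration giving 50% reduction in incorporation rate.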

Series [21] concerns L1210. The series is described as follows: Inhibition of synthesis of [methyl-14C] thymidine into DNA, in L1210 cells. The series is classed as functional, cell-based, Mus musculus. The conditions noted are these: Mus musculus, L1210. The method in brief:
as §5

The species entered for another series is Bos taurus. Put plainly: Thermal denaturation of calf thymus DNA measured as ΔTm. The settings on record: cattle, in vitro.

Consider `Cc1c2oc3c(C)c(OC[C@H]4CO4)cc(C(=O)N[C@@H]4C(=O)N[C@H](C(C)C)C(=O)N5CCC[C@H]5C(=O)N(C)CC(=O)N(C)[C@@H](C(C)C)C(=O)O[C@@H]4C)c3nc-2c(C(=O)N[C@@H]2C(=O)N[C@H](C(C)C)C(=O)N3CCC[C@H]3C(=O)N(C)CC(=O)N(C)[C@@H](C(C)C)C(=O)O[C@@H]2C)c(N)c1=O`, for which the ILS is listed as 105% in the series with Mus musculus [1], 70% with Mus musculus [6], 400% in the series on P388/ADR [10] and 199% in the series filed under Mus musculus [13]. The IC50 stood at 23.1 nM with L1210 [2] (Mus musculus, L1210); 2 nM with B16 (Mus musculus, B16); 40 nM with P388/ADR [12] (Mus musculus, P388/ADR). The Dose in the series filed under Mus musculus [3] is 0.6 mg/kg; in the series on L1210 [8], 0.05 mg/kg; with P388/ADR [9], 0.3 mg/kg; in the series filed under Mus musculus [14], 1 mg/kg. The MST worked out at 41.5 days in the series listed under Mus musculus [4], 56 days with Mus musculus [5], 45 days in the series with P388/ADR [7] and 39 days in the series with Mus musculus [11]. The compound further came in with a %ILS in the series listed under Mus musculus [15] of 89%.

As to `Cc1c2oc3c(C)c(OCC4CO4)cc(C(=O)N[C@@H]4C(=O)N[C@H](C(C)C)C(=O)N5CCC[C@H]5C(=O)N(C)CC(=O)N(C)[C@@H](C(C)C)C(=O)O[C@@H]4C)c3nc-2c(C(=O)N[C@@H]2C(=O)N[C@H](C(C)C)C(=O)N3CCC[C@H]3C(=O)N(C)CC(=O)N(C)[C@@H](C(C)C)C(=O)O[C@@H]2C)c(N)c1=O` (stereo in doubt), the ILS with Mus musculus [1] is reported as 74%; in the series on Mus musculus [16], 60%; with P388/ADR [10] it was 377%; in the series filed under Mus musculus [13], 143%. Moreover, the IC50 in the series with L1210 [2] is 56.8 nM; with B16 it was 3.5 nM; in the series on P388/ADR [12], 135 nM. The Dose was found to be 0.9 mg/kg in the series filed under Mus musculus [3] and 0.8 mg/kg in the series on P388/ADR [9]. In addition, the MST in the series with P388/ADR [7] amounted to 43 days; in the series with Mus musculus [17], 53 days; in the series with Mus musculus [11], 33 days.

As for `Cc1c2oc3c(C)c(OCC4CO4)cc(C(=O)N[C@@H]4C(=O)N[C@@H](C(C)C)C(=O)N5CCC[C@H]5C(=O)N(C)CC(=O)N(C)[C@@H](C(C)C)C(=O)O[C@H]4C)c3nc-2c(C(=O)N[C@@H]2C(=O)N[C@@H](C(C)C)C(=O)N3CCC[C@H]3C(=O)N(C)CC(=O)N(C)[C@@H](C(C)C)C(=O)O[C@H]2C)c(N)c1=O` (stereo in doubt; 3b), the figures for the Ratio in series [18] and in [19] were 32 and 480, respectively.

`Cc1c2oc3c(C)ccc(C(=O)N[C@@H]4C(=O)N[C@H](C(C)C)C(=O)N5CCC[C@H]5C(=O)N(C)CC(=O)N(C)[C@@H](C(C)C)C(=O)O[C@@H]4C)c3nc-2c(C(=O)N[C@@H]2C(=O)N[C@H](C(C)C)C(=O)N3CCC[C@H]3C(=O)N(C)CC(=O)N(C)[C@@H](C(C)C)C(=O)O[C@@H]2C)c(N)c1=O` [DACTINOMYCIN] (I: T[dV]P[Sar][NMeV] / II: T[dV]P[Sar][NMeV]; ester I:1-I:C, II:1-II:C; linker I:N-II:N via Actinocin(1to9)): the ILS with Mus musculus [1] came out at 52%; in the series with Mus musculus [6] it was 36%; in the series with P388/ADR [10] it was 33%; in the series filed under Mus musculus [13] it was 55%; in the series filed under Mus musculus [15] it was 52%. Also, the IC50 in the series with L1210 [2] (Mus musculus, L1210) turned out to be 60.1 nM; in the series with L1210 [20], 19 nM; with B16 (Mus musculus, B16), 3 nM; with L1210 [21], 380 nM; in the series on P388/ADR [12] (Mus musculus, P388/ADR) it was 2500 nM. The Dose in the series listed under Mus musculus [3] turned out to be 0.3 mg/kg; in the series with L1210 [8], 0.025 mg/kg; in the series with P388/ADR [9], 0.075 mg/kg; in the series filed under Mus musculus [14] it was 0.9 mg/kg. Besides, the MST came to 33.5 days in the series filed under Mus musculus [4], 12 days with P388/ADR [7], 45 days in the series on Mus musculus [17] and 29 days in the series on Mus musculus [11]. In series [18], the Ratio was determined as 26. Besides, in the series filed under Bos taurus, the ΔTm is 7.1.
